Experiments:
eIF4A1 = eIF4A1 (Homo sapiens, UniProt P60842); assay: Fluorescence polarization; assay type: binding; conditions: for rank in screen for enhancing eIF4A1:poly r(AG)8 RNA binding: 10 µM rocaglate, >200 rocaglates of BU-CMD collection
NIH/3T3 cells = assay: Sulforhodamine B; assay type: cell-based; conditions: read-out: IC50 cytotoxicity against NIH/3T3 cells; 4 day compound exposure
[1] = tested on: 80S ribosome assembly on (AG)10-FF/HCV/Ren mRNA; assay: Ribosome binding; assay type: biochemical, rabbit; conditions: 500 nM compound, 100 nM eIF4A1, RRL, 600 µM cycloheximide
Summary of the method: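 32P-labeled (AG)10-FF/HCV/Ren mRNA preincubated with 100 nM eIF4A1 and 500 nM compound for 10 min at RT. Then added to rabbit reticulocyte lysate with 600 µM cycloheximide and incubated 10 min at 30 °C. Lysate sedimented on 10–30% glycerol gradients (SW40, 39,000 rpm, 3.5 h, 4 °C). Fractions collected and radioactivity measured by scintillation counting.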

[2] = tested on: cap-dependent translation (FF); assay: In vitro translation assay in Krebs-2 extracts; assay type: biochemical; conditions: Krebs-2 extracts programmed with mRNA
Summary of the method: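 Reporter mRNA added at 10 ng/µL final. Incubated with or without compound 60 min at 30 °C; firefly luciferase read. IC50 from 3–5 independent experiments (6 concentration points), nonlinear regression fit.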

HEK293 cells = assay: [35S]-methionine labeling; assay type: cell-based; conditions: 1 h compound exposure; compared with CR-1–31-B and CMLD012073
myr-Akt/Eµ-Myc lymphomas = assay: Lymphoma chemosensitization study; assay type: in vivo, mice; conditions: CMLD012612 0.2 mg/kg IP daily for 5 days + doxorubicin 10 mg/kg on day 2
liver polysomes = assay: Liver polysome profiling after intraperitoneal delivery; assay type: in vivo, mice; conditions: 3 h after intraperitoneal injection; 0.5 mg/kg CMLD012612, 0.2 mg/kg CR-1–31-B
eIF4A2 = eIF4A2 (Homo sapiens, UniProt Q14240); assay: Fluorescence polarization; assay type: binding; conditions: 10 µM CR-1–31-B, 10 nM FAM poly r(AG)8, 30 min RT
Summary of the method: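 His6-eIF4A2 expressed in E. coli BL21(DE3), purified by Ni-NTA then Q-Sepharose. Varied eIF4A2 concentrations mixed with 10 nM FAM-poly r(AG)8, plus DMSO vehicle or test compound. Equilibrated 30 min at RT, then polarization read. Change in FP expressed relative to DMSO control; n = 3 ± SEM.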

Sequence of eIF4A1 (P60842 whole entry, species assumed): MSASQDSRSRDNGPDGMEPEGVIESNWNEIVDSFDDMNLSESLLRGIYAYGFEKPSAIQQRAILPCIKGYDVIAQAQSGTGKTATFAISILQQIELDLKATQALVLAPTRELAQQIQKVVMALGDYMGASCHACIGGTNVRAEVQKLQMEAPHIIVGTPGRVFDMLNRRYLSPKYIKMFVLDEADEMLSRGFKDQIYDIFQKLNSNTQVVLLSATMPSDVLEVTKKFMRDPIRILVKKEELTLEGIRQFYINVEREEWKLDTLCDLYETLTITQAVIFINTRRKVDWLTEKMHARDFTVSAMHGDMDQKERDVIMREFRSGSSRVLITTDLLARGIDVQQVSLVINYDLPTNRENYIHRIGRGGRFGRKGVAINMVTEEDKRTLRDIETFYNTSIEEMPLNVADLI
Sequence of eIF4A2 (Q14240 whole entry, species assumed): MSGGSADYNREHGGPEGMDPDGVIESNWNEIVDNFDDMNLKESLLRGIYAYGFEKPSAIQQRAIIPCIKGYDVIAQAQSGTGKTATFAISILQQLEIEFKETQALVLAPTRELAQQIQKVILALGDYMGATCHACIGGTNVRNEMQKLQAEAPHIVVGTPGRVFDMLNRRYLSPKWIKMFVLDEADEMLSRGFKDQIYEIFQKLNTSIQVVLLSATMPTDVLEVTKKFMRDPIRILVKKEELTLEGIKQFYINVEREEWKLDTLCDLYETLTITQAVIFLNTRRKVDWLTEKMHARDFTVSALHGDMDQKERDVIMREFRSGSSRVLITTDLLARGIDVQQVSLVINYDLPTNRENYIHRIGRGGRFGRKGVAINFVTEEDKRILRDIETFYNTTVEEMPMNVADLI

| Compound | rank in screen for enhancing eIF4A1:poly r(AG)8 RNA binding (eIF4A1) | IC50 (NIH/3T3 cells) [nM] | assembly of the 80S ribosome on the mRNA [1] | suppression of liver polysomes (liver polysomes) | also measured |
| --- | --- | --- | --- | --- | --- |
| COC(=O)[C@@H]1[C@@H](c2ccccc2)[C@]2(c3ccc(OC)cc3)Oc3cc(OC)cc(OC)c3[C@@]23N=C(C2CC2)N[C@@]13O [CMLD012072] | Among the most potent |  |  |  |  |
| COC(=O)[C@@H]1[C@@H](c2ccccc2)[C@]2(c3ccc(OC)cc3)Oc3cc(OC)cc(OC)c3[C@@]23N=C(C)N[C@@]13O [CMLD012073] | Among the most potent | 10 | inhibited assembly of the 80S ribosome |  | potency at inhibiting cap-dependent translation (FF) relative to CR-1–31-B [2]: ~ 3 fold |
| COc1ccc([C@@]23Oc4cc(OC)cc(OC)c4[C@@]24NC(C)=NC4=C(C=O)[C@H]3c2ccccc2)cc1 [CMLD012607] |  | 454 |  |  |  |
| COc1ccc([C@@]23Oc4cc(OC)cc(OC)c4[C@@]24N=C(C)N[C@@]4(O)[C@H](C(=O)N(C)OC)[C@H]3c2ccccc2)cc1 [CMLD012612] |  | ~2 |  | effectively suppressed liver polysomes | inhibition of cellular translation (35S-methionine incorporation) (HEK293 cells): surpasses those of our previous lead compounds; duration of complete tumor loss (tumor-free survival) (myr-Akt/Eµ-Myc lymphomas): 15 to 16 days; synergy with doxorubicin (myr-Akt/Eµ-Myc lymphomas): effectively synergized; cytotoxicity in eIF4A1^em1JP cells versus NIH/3T3 (eIF4A1^em1JP cells): significantly blunted; resistance of eIF4A^em1jp cells relative to parental NIH/3T3 cells (eIF4A1^em1JP cells; 4 day compound exposure): at least 10 fold |
| CONC(=O)[C@H]1[C@@H](O)[C@@]2(O)c3c(OC)cc(OC)cc3O[C@@]2(c2ccc(OC)cc2)[C@@H]1c1ccccc1 [CR-1–31-B] | ranked highly | ~8.5 | inhibited assembly of the 80S ribosome | effectively suppressed liver polysomes | stimulation of eIF4A1 binding to poly rA(GAA)5 (eIF4A1; 500 nM eIF4A1, 30 min, change in FP vs vehicle): preferentially stimulated; binding activity of eIF4A1 to poly r(AG)8 (eIF4A1; 10 µM CR-1–31-B, 10 nM FAM poly r(AG)8, 30 min RT): enhanced; binding activity of eIF4A2 to poly r(AG)8 (eIF4A2): enhanced |
| CONC(=O)[C@H]1[C@@H](O)[C@@]2(O)c3c(OC)cc(OC)cc3O[C@@]2(c2ccc(Br)cc2)[C@@H]1c1ccccc1 [SDS-1–0-21] | ranked highly |  |  |  |  |
